Results: ChEMBL document CHEMBL1145058, “Hydroxyurea analogues as kinetic and mechanistic probes of the nitric oxide producing reactions of hydroxyurea and oxyhemoglobin” (J Med Chem, 2003)

Legend:
[1] = Half peak chemical potential versus Ag/Agcl was determined; type: ADME
[2] = Nitrite production was measured with Sievers 280 nitric oxide analyzer chemiluminescence; type: ADME
Outline: (§1)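 Oxyhemoglobin reacted with hydroxyurea derivatives at 50 mM in 0.1 M sodium phosphate, pH 7.3; nitrite and nitrate products quantified by nitric oxide analyzer chemiluminescence; n = 3.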

[3] = Nitrate production was measured with Sievers 280 nitric oxide analyzer chemiluminescence; type: ADME; outline: as §1
[4] = Dissociation constant (PKa) was determined; type: physicochemical
[5] = Apparent rate constant was determined; type: ADME
Outline: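 Adult human oxyhemoglobin (70 μM in heme; also HbS) in 0.1 M sodium phosphate, pH 7.3, mixed with hydroxyurea derivative at 50 mM (5 mM for one poorly soluble analogue), 25 °C under air. UV-visible absorption recorded every 5 min for up to 12 h. Apparent first-order rate constant in min^-1 derived from the spectral kinetics; mean ± SD, n = 3.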

Structure (SMILES) | Ep2/2 [1] [mV] | Nitrite [2] [µM] | Nitrate [3] [µM] | pKa [4] | rate constant app [5] [min⁻¹]
NC(=O)NO [HYDROXYUREA] | 948 | 9.4 | 25.1 | 10.7 | 0.000754
CCCCNC(=O)NO | 693 | 2.4 | 3.5 | 11 | 0.00856
CN(O)C(N)=O | 588 | 6.3 | 7.5 | 9.95 | 0.0393
CONC(N)=O | – | 0 | 0 | – | –
O=C(NO)Nc1ccccc1 | 433 | 7.3 | 26.1 | 10.3 | 0.0624
CCN(CC)C(=O)NO | 705 | 6.1 | 18.5 | 10.8 | 0.00226
COc1ccc(NC(=O)NO)cc1 | 560 | – | – | 10.2 | 0.00194
